Reference: article PMC9907071 (Proceedings of the National Academy of Sciences of the …, 2022)
Values after ≈ are worked out from the molar mass of the structure shown. Values joined by “and” are separate entries in the source; they are usually repeats but may differ in a detail not shown here. Equal entries are not always repeated. Where two headings read alike, the source gives them in different places.

Tests used:
A. baumannii AB307 [1] = assay: Time-kill assay; type: cell-based, Acinetobacter baumannii; conditions: DSM186 1 µg/mL, DSM161 17.5 µg/mL, meropenem 1 µg/mL
Method in brief: (§1)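 Time-kill assays were run in pyrimidine-deficient MM at a fixed compound concentration: 1 µg/mL (2.9 µM) or 17.5 µg/mL (50 µM). Untreated and meropenem 1 µg/mL (2.6 µM) comparators were included. CFU was enumerated over time against the starting inoculum. Data are mean ± SEM of 2–4 independent studies, each with 2–5 technical replicates.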

AbDHODH = biological target: T1, AbDHODH (Acinetobacter baumannii, UniProt B7GZW7); assay: AbDHODH steady-state rate assay; type: biochemical
T1 sequence (B7GZW7 1-334): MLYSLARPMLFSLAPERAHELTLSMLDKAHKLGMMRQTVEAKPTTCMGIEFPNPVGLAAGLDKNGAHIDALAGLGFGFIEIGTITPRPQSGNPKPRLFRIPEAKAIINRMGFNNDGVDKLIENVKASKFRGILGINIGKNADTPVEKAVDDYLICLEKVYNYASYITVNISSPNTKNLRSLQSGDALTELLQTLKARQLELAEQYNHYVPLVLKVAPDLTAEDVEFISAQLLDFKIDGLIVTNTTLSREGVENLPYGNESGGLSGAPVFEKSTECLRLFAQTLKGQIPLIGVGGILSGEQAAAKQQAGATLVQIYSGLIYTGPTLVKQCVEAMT

A. baumannii AB307-0294 = assay: Antimicrobial susceptibility testing in MM; type: cell-based, Acinetobacter baumannii; conditions: for uracil rescue of growth: AB307, 0.2 mM uracil; for cidal or static activity by CFU vs initial inoculum: AB307 and HUMC1, DSM186 at >1 µg/mL, DSM161 at highest concentrations assessed; for EC50: Acinetobacter baumannii, AB3070294, 24 h, read-out: AB307 EC50
[2] = system: A. baumannii HUMC1 (CR-XDR); assay: Antimicrobial susceptibility testing in MM; type: cell-based, Acinetobacter baumannii; conditions: for EC50 / MIC: Acinetobacter baumannii, 24 h; for EC50: read-out: HUMC EC50
A. baumannii LAC-4 (MDR) = assay: Antimicrobial susceptibility testing in MM; type: cell-based; conditions: Acinetobacter baumannii, 24 h; for EC50: read-out: LAC-4 EC50; for MIC: read-out: LAC-4 MIC
Method in brief: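 Overnight (18 h) cultures in minimal medium (MM) plus casamino acids were diluted 1:1,000 and titred on LB plates. Test compound (in DMSO) was added at various concentrations, giving about 5 × 10^5 CFU/mL final. Medium-only and DMSO wells served as controls. Plates were shaken at 37 °C for 24 h, reading Å600 every 15 min. […] There were 2–4 technical replicates per concentration, and results are mean ± SEM of multiple independent studies.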

A. baumannii AB307ΔpyrD = assay: Time-kill assay; type: cell-based, Acinetobacter baumannii; conditions: pyrimidine-deficient medium
[3] = system: A. baumannii AB307-0294 isolates; assay: Susceptibility of AB307-0294 isolates recovered from DSM161-treated mice; type: cell-based, Acinetobacter baumannii; conditions: eight independent colonies of AB307 from three animals
Method in brief: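 Neutropenic BALB/c mice were infected in the thigh with AB307 and given test compound orally at 100 mg/kg at 0 and 12 h. Eight independent colonies were recovered from three sites in three animals and retested. MIC was determined by CFU at 24 h in MM, defined as growth within ± ½ log of the starting inoculum.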

HsDHODH [4] = biological target: T2, HsDHODH (Homo sapiens, UniProt Q02127); conditions: read-out: HsDHODH IC50; previously reported; ref [25], [27]; cited from earlier work
HsDHODH [5] = biological target: T2, HsDHODH; assay: biochemical
A. baumannii HUMC1 = assay: Time-kill assay; type: cell-based, Acinetobacter baumannii; conditions: DSM186 1 µg/mL, meropenem 1 µg/mL
Method in brief: as §1

A. baumannii AB307 [6] = assay: Efflux and permeability assay; type: cell-based, Acinetobacter baumannii; conditions: DSM186 0.015 µg/mL
A. baumannii strains = assay: DSM186 on a panel of A. baumannii strains; type: cell-based, Acinetobacter baumannii; conditions: for MIC: Acinetobacter baumannii
Microsomal stability [7] = type: in vitro ADME; conditions: human liver microsomes
Microsomal stability [8] = type: in vitro ADME; conditions: mouse microsomes
[9] = read-out: MIC as measured by CFU

T2 sequence (Q02127 whole entry): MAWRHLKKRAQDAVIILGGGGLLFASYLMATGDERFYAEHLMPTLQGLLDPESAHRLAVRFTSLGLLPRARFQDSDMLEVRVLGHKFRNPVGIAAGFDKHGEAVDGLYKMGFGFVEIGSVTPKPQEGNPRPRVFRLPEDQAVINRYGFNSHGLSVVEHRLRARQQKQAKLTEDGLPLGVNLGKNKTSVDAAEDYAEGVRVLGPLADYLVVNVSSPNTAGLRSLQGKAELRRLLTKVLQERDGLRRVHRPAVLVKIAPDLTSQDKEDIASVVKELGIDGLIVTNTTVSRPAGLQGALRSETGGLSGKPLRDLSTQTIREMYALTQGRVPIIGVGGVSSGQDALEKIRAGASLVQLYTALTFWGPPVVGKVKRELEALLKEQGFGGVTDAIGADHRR

Row | Structure (SMILES) | time-kill: CFU over time vs starting inoculum (A. baumannii AB307 [1]) | IC50 (AbDHODH) [µM] | uracil rescue of growth (A. baumannii AB307-0294) | EC50 (A. baumannii AB307-0294) [µM] | EC50 [2] [µM] | MIC ([2]; read-out: HUMC MIC) | EC50 (A. baumannii LAC-4 (MDR)) [µM] | MIC (A. baumannii LAC-4 (MDR)) | also measured
1 | C[C@@H](O)[C@H]1C(=O)N2C(C(=O)O)=C(S[C@@H]3CN[C@H](C(=O)N(C)C)C3)[C@H](C)[C@H]12 [meropenem, reference compound] | decreased below the starting inoculum |  |  |  |  |  |  |  | 
2 | Cc1cc(Nc2ccc(S(F)(F)(F)(F)F)cc2)n2ncnc2n1 [DSM161] | decreased below the starting inoculum | 0.3 ± 0.11 | uracil rescue was also demonstrated | 1.4 ± 0.3 | 8.4 ± 0.85 | 25 µM and 8.8 µg/mL | 4.4 ± 0.47 | 25 µM and 8.8 µg/mL | cidal or static activity by CFU vs initial inoculum (A. baumannii AB307-0294): bacteriostatic; fold MIC by CFU higher than MIC by absorbance assay (A. baumannii AB307-0294; both strains (AB307, HUMC1)): 10 fold; MIC [2, 9]: 50 µM and 17.5 µg/mL; fold difference in potency, drug-resistant strains vs drug-sensitive AB307 ([2]; HUMC1 and LAC-4 vs AB307): 3–6 fold; time-kill: killing of DHODH deletion mutant (A. baumannii AB307ΔpyrD): neither DSM186 nor DSM161 caused increased killing; change in MIC (by CFU) of colonies recovered from treated animals [3]: no change in MIC; IC50 (HsDHODH [4]): > 100 µM
3 | Cc1cc(Nc2ccc(S(F)(F)(F)(F)F)cc2)n2ccnc2n1 [DSM186] | decreased below the starting inoculum | 0.028 ± 0.0038 | rescued by the addition of uracil | 0.053 ± 0.0082 | 0.17 ± 0.0033 | 0.78 µM and 0.27 µg/mL | 0.17 ± 0.033 | 1.3 µM and 0.45 µg/mL | IC50 (HsDHODH [5]): > 100 µM; cidal or static activity by CFU vs initial inoculum (A. baumannii AB307-0294): cidal activity; MIC [2, 9]: 1.6 µM and 0.55 µg/mL; uracil rescue of growth ([2]; HUMC1, 0.2 mM uracil): rescued by the addition of uracil; time-kill: CFU over time vs starting inoculum (A. baumannii HUMC1): decreased below the starting inoculum; time-kill: killing of DHODH deletion mutant (A. baumannii AB307ΔpyrD): neither DSM186 nor DSM161 caused increased killing; effect of combination of PAβN and PMBN on activity (A. baumannii AB307 [6]): less active than PMBN alone; effect of efflux inhibitor PAβN on activity (A. baumannii AB307 [6]; PAβN 70 µg/mL): somewhat increased the activity; effect of permeability-increasing agent PMBN on activity (A. baumannii AB307 [6]; PMBN 64 µg/mL): somewhat increased the activity; concentration inhibiting growth by CFU (A. baumannii strains; 17/23 strains, relative to starting inoculum (± ½ log) at 24 h): 1 µg/mL and 2.9 µM; activity across strains tested (A. baumannii strains; 30 strains including 12 CR-XDR isolates): active against all the 30 strains tested; MIC (A. baumannii strains; read-out: MIC assessed by Å600): 0.11 to 1.09 µg/mL (≈ 0.314 to 3.11 µM); MIC (A. baumannii strains; read-out: minimal inhibitory concentration): ≤ 1 µg/mL; concentration inhibiting growth by CFU (A. baumannii strains; remaining six strains): 2 µg/mL and 5.8 µM; metabolic stability (Microsomal stability [7]): metabolically stable; metabolic stability (Microsomal stability [8]): less stable
4 | Cc1cc(Nc2ccc3c(c2)CCCC3)n2ccnc2n1 [DSM187] |  | 0.17 |  |  |  |  |  |  | 
5 | Cc1cc(Nc2ccc(C(F)(F)F)cc2)c2ccccc2n1 [DSM250] |  | 0.085 ± 0.015 | uracil rescue was also demonstrated | 0.38 ± 0.14 |  |  | 1.6 | 12.5 µM and 3.8 µg/mL | IC50 (HsDHODH [5]): > 100 µM; concentrations showing some off-target activity (A. baumannii AB307-0294; AB307, uracil rescue study): above 10 µM
6 | Cc1cc(Nc2ccc(S(F)(F)(F)(F)F)cc2)n2nc(C(C)(F)F)nc2n1 [DSM265] |  | 0.59 ± 0.16 | uracil rescue was also demonstrated | 2.7 ± 0.21 |  |  |  |  | 
7 | Cc1cc(Nc2ccc(C(F)(F)F)c(F)c2)n2ncnc2n1 [DSM125] |  | 0.91 ± 0.07 |  | 9.6 | 34 | 51 µM and 16 µg/mL |  |  | IC50 (HsDHODH [4]): > 100 µM
